Rce1 inh: yeast Rce1p protease inhibitors, primary screen, biochemical, fluorescence, cell-free homogeneous; CAAX prenyl protease 2 (Saccharomyces cerevisiae (strain ATCC 204508 / S288c)), Q03530; yeast membranes, quenched prenylated peptide cleavage fluorescence; calls only; 290,000 compounds, 0.27% hits;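 active means fall in fluorescence gain of 50% or more versus controls, with final raw signal at or below 3038400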
Target sequence (Q03530 whole entry, looked up): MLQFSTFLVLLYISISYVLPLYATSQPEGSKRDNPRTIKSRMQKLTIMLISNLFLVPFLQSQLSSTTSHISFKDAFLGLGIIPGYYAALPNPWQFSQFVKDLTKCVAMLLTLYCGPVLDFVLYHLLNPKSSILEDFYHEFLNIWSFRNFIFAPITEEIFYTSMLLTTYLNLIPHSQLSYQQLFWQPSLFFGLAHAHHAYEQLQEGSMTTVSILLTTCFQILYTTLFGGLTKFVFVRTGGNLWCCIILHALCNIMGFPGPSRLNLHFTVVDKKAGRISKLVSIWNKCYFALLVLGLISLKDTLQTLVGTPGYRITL
T cell modulator: modulators of CD8 T cell-vesicle binding, primary screen, mouse 2C CD8+ T cells, flow cytometry | 2C CD8+ T cell-vesicle binding; stronger effect = lower value | response (vesicle binding), % at 7 µM | 330,000 compounds, 0.068% hits;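 active means response, share of CD8 T cells binding vesicles, and their 90th percentile fluorescence all below set limits, cut at about 80% in these data, passing the limit was not always enough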;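 further: values below 100% mean blocked vesicle binding to the CD8+ T cells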
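material = purified 2C TCR transgenic mouse naive CD8+ T cells | controls = Unloaded micro-vesicles (low), QL9 vesicles with 0.7% DMSO (high) | detection = cytometric PE anti-B7-1 and Alexa647 anti-CD8 signals after 1% paraformaldehyde fixation | incubation = binding step 1.5 h, 37 °C, antibody labelling 20 min, ice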
V-ATPase pHluor: regulators of yeast V-ATPase proton pumping, primary screen, pHLuorin cytosolic pH fluorescence | AID 504577, 2011 | response, % at 10 µM | S. cerevisiae | 350,000 compounds, 0.37% hits; in the data active means response mostly above about 7.3%, no sharp cut-off; inactive means mostly below about 5.4%; further: actives read high
KLK7 zymogen act: proKLK7 zymogen activators, primary screen, biochemical, fluorescence intensity; Kallikrein-7 (Homo sapiens), P49862; purified proKLK7, EDANS-DABCYL substrate fluorescence; 100% is mature enzyme control, 0% vehicle; activation, % at 7 µM; 370,000 compounds, 0.9% hits; AID 652039, 2013;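 active means activation above the mean of all tested compounds plus 3 SD, computed per campaign excluding outliers beyond control limits, cut at about 13% in these data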
Target sequence (P49862 whole entry, looked up): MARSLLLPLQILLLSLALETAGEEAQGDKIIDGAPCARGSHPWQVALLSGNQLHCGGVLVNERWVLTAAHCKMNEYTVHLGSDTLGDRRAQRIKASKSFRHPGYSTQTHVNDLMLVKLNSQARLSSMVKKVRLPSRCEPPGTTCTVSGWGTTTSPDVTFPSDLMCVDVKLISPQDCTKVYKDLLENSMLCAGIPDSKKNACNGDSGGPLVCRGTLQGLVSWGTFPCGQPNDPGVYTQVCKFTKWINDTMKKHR
beta cell repl: inducers of MIN6 beta-cell proliferation, primary screen, ATP luminescence, uHTS. MIN6 cells proliferation, ATPlite luminescence, 48 h; cells starved in 0.2% serum; 100% = growth in 10% serum. AID 2380, 2010. proliferation, % at 10 µM. 330,000 compounds, 0.29% hits;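 active means compounds whose signal lies at least 3.5 SD above the mean of all wells on their plate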
Yeast superoxide: reduction of superoxide in aged yeast, primary screen, HTS | AID 2690, 2010 | 330,000 compounds, 0.18% hits | superoxide response (% of plate mean), % at 10 µM | S. cerevisiae aged cells, superoxide DHE fluorescence; stronger effect = lower value;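 active means superoxide response under a set limit, about three screen SD below normal, cut at about 65% in these data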;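 further: yeast aged for seven days with compound at 30 °C before DHE staining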
proKLK7 act conf: proKLK7 zymogen activators, confirmation, biochemical, fluorescence intensity, triplicate; shares compounds with KLK7 zymogen act; purified proKLK7, EDANS-DABCYL substrate fluorescence; scaled: vehicle 0, mature enzyme 100; activation, % at 7 µM; 3,200 compounds, 68% hits; AID 686949, 2013;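 active means activation, as change over the incubation, above the mean of all tested compounds plus 3 SD, cut at about 13% in these data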
EDANS-DABCYL int: EDANS-DABCYL substrate optical interference, artefact control for kallikrein-7 zymogen activator project, biochemical, fluorescence intensity, high throughput; shares compounds with KLK7 zymogen act; AID 686952, 2013; 3,200 compounds, 80% hits; activation, % at 7 µM; no enzyme, 4 h; solvent 0%, active enzyme control 100%;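 active means activation above the all-compound mean plus 3 SD, ignoring values outside control-based bounds, cut at about 4.8% in these data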;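 further: value is the 4 h activation minus the activation read at time zero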
K7 EDANS ctr: optically interferes with EDANS-DABCYL fluorescence, kallikrein-7 activator counter-screen | EC50, µM | 250 compounds, 20% hits | shares compounds with KLK7 zymogen act | EDANS-DABCYL peptide fluorescence interference, no enzyme;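 active means compounds that raise the fluorescence signal in this interference counterscreen, with EC50 at or below 10 µM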;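 further: intact quenched peptide substrate alone read at 355 nm excitation and 520 nm emission; signal is fluorescence gain from T0 to T4 after four hours at room temperature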
A number is an active result; i = inactive; ? = inconclusive; nt = not tested or not shown. Only some compounds are listed: those with a hit (about 1.9% of all), similar ones and a draw of the others.

SMILES | Rce1 inh | T cell modulator | V-ATPase pHluor | KLK7 zymogen act | beta cell repl | Yeast superoxide | proKLK7 act conf | EDANS-DABCYL int | others
O=C(Nc1ccc(N2CCOCC2)cc1)c1nc2ccccc2s1 | i | i | i | i | i | i | nt | nt
Cc1cc(C(=O)COc2ccc3ccc(=O)oc3c2)c(C)n1C | i | i | i | 138 | i | i | 79 | 85
CCc1cc2c(=O)c(Oc3ccccc3)c(C)oc2cc1O | i | i | i | 55 | i | i | 65 | 78
COc1ccc(OC)c(CN2CCN(Cc3cc(=O)oc4cc(O)ccc34)CC2)c1 | i | i | i | 59 | i | i | 76 | 75
CC(=O)Nc1ccc(-c2nc3ccc(NC(C)=O)cc3o2)cc1 | i | i | i | 32.9 | i | i | 25.8 | 15.8 | K7 EDANS ctr=i
CCOC(=O)c1cc2ccc3ccccc3c2oc1=O | i | i | i | 53 | i | i | 74 | 76
C=CCN(CC=C)c1nc2ccccc2nc1C(C#N)C(=O)OCCOC (stereo unspecified) | i | i | i | 43 | i | i | 20 | 18
COCC(=O)N(C)[C@H]1C[C@H]2c3[nH]c4ccccc4c3CCN2C(=O)[C@H]1[C@H](C)O | nt | nt | i | 27 | nt | nt | 40 | 42
c1ccc(CSc2nccc(-c3ccco3)n2)cc1 | i | i | i | i | i | i | nt | nt
CCN1CCSc2ccc(C(=O)NCc3ccccc3C)cc21 | i | i | i | 20.0 | i | i | i | i
CCN1c2ccccc2-c2nc3ccccc3n2C1c1ccccn1 (stereo unspecified) | ? | i | i | 21.1 | i | i | 28.5 | i | K7 EDANS ctr=i
CCOC(=O)CC(=O)CSc1nc(C)cc(C)c1C#N | i | i | i | 40.9 | i | i | 61.4 | 74.3
O=C1NC(Cc2ccccc2)c2nc3ccccc3c(=O)n2-c2ccc(Cl)cc21 (stereo unspecified) | nt | i | nt | i | i | i | nt | nt
COc1ccc(C2Nc3ccccc3C(=O)N2NS(C)(=O)=O)c(OC)c1 (stereo unspecified) | i | i | i | 68.6 | i | i | i | 15.1
COC(=O)C[C@H]1C[C@H]2c3cc(NC(=O)Nc4ccc(C(F)(F)F)cc4)ccc3O[C@H]2[C@@H](CO)O1 | nt | nt | i | i | nt | nt | nt | nt
COc1ccc(-c2cc(C(=O)OCC(=O)N3CCCC3)c3ccccc3n2)cc1 | i | i | i | 16.9 | i | i | i | i
N#C/C(=C/c1ccc(N2CCCCC2)o1)C(=O)Nc1ccc(Cl)cc1 | i | i | i | i | i | i | nt | nt
COc1ccc(-c2ccnc3cc(C(=O)O)nn23)cc1 | i | i | i | 13 | i | i | 34 | 32
CCc1cc2c(COC(=O)c3cccc(NS(C)(=O)=O)c3)cc(=O)oc2cc1O | i | i | i | 54 | i | i | 62 | 55
COc1cccc(C(=O)Oc2ccc3ccc(=O)oc3c2)c1 | i | i | i | 93 | i | i | 616 | 656
c1cncc(C2Nc3ccccc3-c3nc4ccccc4n32)c1 (stereo unspecified) | ? | i | i | 56 | i | i | i | 5.7
COc1cccc(CC(=O)Nc2nc(-c3cccnc3)cs2)c1 | i | i | i | i | i | i | nt | nt
CC1(C)Oc2ccc3ccc(=O)oc3c2C(/C=N/O)C1=O (stereo unspecified) | i | i | i | 27.5 | i | i | 17.1 | 18.2
Cc1ccc2occ(/C=N/NC(=O)c3ccccc3Br)c(=O)c2c1 | i | i | i | i | i | i | nt | nt
C#CCOc1c(Cl)cc(C2C3=C(CCCC3=O)N(CC(=O)O)C3=C2C(=O)CCC3)cc1OC | i | i | i | 16.4 | i | i | 72.0 | 80.0
SMILES | Rce1 inh | T cell modulator | V-ATPase pHluor | KLK7 zymogen act | beta cell repl | Yeast superoxide | proKLK7 act conf | EDANS-DABCYL int | others
COCCNC(=S)N(C)[C@H]1C[C@H]2c3[nH]c4ccccc4c3CCN2C(=O)[C@H]1[C@H](C)O | nt | nt | nt | 51 | nt | nt | 33 | 34
Cc1cc(C)nc(NC(=O)c2ccc([N+](=O)[O-])o2)n1 | i | i | i | 133.3 | i | i | 151.0 | 146.3
Nc1ccc(-c2nc3ccc(C(=O)O)cc3s2)cc1 | i | i | i | 79 | nt | i | 75 | 76
C=CCNC(=O)c1onc(CSc2ccccc2)c1C(=O)NCC=C | i | i | i | i | i | i | nt | nt
CCc1cc2c(nc1CC)CCCN2C | nt | nt | nt | 29.5 | nt | nt | i | i
CCc1cc2c(COC(=O)c3cc(S(=O)(=O)N4CCOCC4)ccc3F)cc(=O)oc2cc1O | nt | i | i | 113 | i | i | 446 | 456
Cc1ccc2sc(N3CCN(C(=O)c4ccc([N+](=O)[O-])o4)CC3)nc2c1C | i | i | i | i | i | i | nt | nt
COc1ccc2c(c1)CCC1(C)CC(=O)C(Br)=C21 (stereo unspecified) | nt | nt | i | 124.3 | nt | nt | 71.3 | 75.7
Cc1c(C)c2ccc(O)c(CN3CCCC3)c2oc1=O | ? | i | i | 61 | i | i | 64 | 66
CCN(CC)C(=O)C1CCN(S(=O)(=O)c2ccc3c(c2)CCCN3C(=O)C2CCC2)CC1 | i | i | i | i | i | i | nt | nt
CCCCN1C(=O)c2cccc3cc(O)cc(c23)C1=O | i | i | i | 30.7 | i | i | 48.2 | 68.0
CCOC(=O)c1c[nH]c2ccc3ccccc3c2c1=O | i | i | i | i | i | i | nt | nt
O=C(C1CCN(S(=O)(=O)c2ccc(Cl)c(C(F)(F)F)c2)CC1)N1CCC1 | nt | i | i | i | i | i | nt | nt
COc1ccc2c(c1)O/C(=C\c1ccccc1C)C2=O | i | i | i | i | i | i | nt | nt
c1ccc(-n2nnnc2SCc2cn3ccccc3n2)cc1 | i | i | i | i | i | i | nt | nt
CC(=O)Nc1cccc(Nc2nc(-c3ccccc3)nc3ccccc23)c1 | nt | i | i | 18.9 | i | i | i | 7.8
COc1ccc2[nH]c(=O)c(CN(C(C)=O)c3ccc(C)c(C)c3)cc2c1 | i | i | i | i | i | i | nt | nt
CC(=O)c1ccc(N2CCN(S(=O)(=O)c3cc4c(cc3C)NC(=O)CO4)CC2)cc1 | i | i | i | 20.3 | i | i | i | 8.1
Cc1cc(-c2nc3ncccc3o2)ccc1N | i | i | i | 40 | i | i | 67 | 67
CCOc1ccc(CCNC(=O)COC(=O)c2cc(S(=O)(=O)N3CCOCC3)ccc2F)cc1OCC | i | i | i | i | i | i | nt | nt
O=C1/C(=C/c2ccc(O)c(O)c2)Oc2cc(O)ccc21 | nt | i | i | 45.2 | i | i | 109.0 | 118.5

Assay outcomes from PubChem.
